Laboratory results as given in ChEMBL document CHEMBL5576140, “Computational Design of Pore-Forming Peptides with Potent Antimicrobial and Anticancer Activities” (J Med Chem, 2024).
Activity calls are given as the source filed them. The calls are words filed in the database; no cut-off is given here.

Assays:
HL-60 [1] = assay: Anti-cancer activity against human HL-60 cells incubated for 72 hrs by Cell Titer Glo assay; type: functional, cell-based; conditions: HL-60, 72 h
NCI-H460 = assay: Anti-cancer activity against human NCI-H460 cells incubated for 72 hrs by Cell Titer Glo assay; type: functional, cell-based; conditions: NCI-H460, 72 h
Staphylococcus aureus [2] = assay: Antimicrobial activity against Staphylococcus aureus NE1506 harboring single transposon insertion mutation in V8 protease at 30 uM incubated for 18 hrs relative to control; type: functional
Procedure, shortened: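 CA-MRSA USA300 LAC derivative JE2 and single transposon insertion mutants derived from JE2, each lacking an extracellular protease gene, were exposed to peptides up to 30 μM. The read-out was percent growth inhibition. Peptides were dissolved in PBS, and tests were run in triplicate.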

K562 [3] = assay: pH-dependent anticancer activity against human K562 cells in PBS medium at 10 uM incubated for 1 hr; type: functional, cell-based
Procedure, shortened: (§1)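 Cells cultured in RPMI, DMEM or PBS, each adjusted to pH 8, 7 or 6, plus one unadjusted (~7.6). Peptide at 10 μM for only 1 h, to limit pH drift from CO₂-bicarbonate buffering. Cell viability read. Controls were melittin, ampicillin and PBS. Two independent repetitions; effects analysed by ANOVA.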

Staphylococcus aureus [4] = assay: Depolarization of cytoplasmic membrane in Staphylococcus aureus ATCC 12600 at MIC measured for 45 mins by DiSC3-(5) dye based assay; type: functional, organism-based
Procedure, shortened: (§2)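 Bacteria loaded with membrane-potential dye DiSC3-(5), then treated with peptide at its MIC for the respective strain; depolarization read as rise in dye fluorescence; polymyxin B and levofloxacin as reference antibiotics.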

Acinetobacter baumannii [5] = assay: Induction of outer membrane permeabilization in Acinetobacter baumannii ATCC 19606 measured for 20 mins by NPN uptake assay; type: functional, organism-based
MCF7 [6] = assay: Anti-cancer activity against human MCF7 cells incubated for 72 hrs by Cell Titer Glo assay; type: functional, cell-based; conditions: MCF7, 72 h
[7] = Toxicity against reconstructed human skin model assessed as irritation at 50 uM incubated for 1 hr followed by compound washout measured after 42 hrs by MTT assay; type: tissue-based, Skin of body
Procedure, shortened: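 Reconstructed human epidermis with stratum corneum, per OECD TG 439 skin irritation guideline. Tissues exposed 1 h to peptide at 50 μM, then 42 h post-treatment incubation. Viability read by MTT. Controls were SDS and melittin.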

MCF7 [8] = assay: pH-dependent anticancer activity against human MCF7 cells in RPMI medium at 10 uM incubated for 1 hr; type: functional, cell-based; procedure, shortened: as §1
RPMI-8226 = assay: Anti-cancer activity against human RPMI-8226 cells incubated for 72 hrs by Cell Titer Glo assay; type: functional, cell-based; conditions: RPMI-8226, 72 h
HCT-116 [9] = assay: pH-dependent anticancer activity against human HCT-116 cells in PBS medium at 10 uM incubated for 1 hr; type: functional, cell-based; procedure, shortened: as §1
Enterococcus faecium = assay: Depolarization of cytoplasmic membrane in Enterococcus faecium ATCC 700221 at MIC measured for 45 mins by DiSC3-(5) dye based assay; type: functional, organism-based; procedure, shortened: as §2
B cell = assay: Cytotoxicity against human B-lymphocytes assessed as deleterious effect upto 50 uM by flow cytometry; type: toxicity, cell-based
Procedure, shortened: (§3)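 Whole blood from a healthy donor treated with peptides up to 50 μM; effect on B and T lymphocytes, granulocytes and monocytes assessed.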

K562 [10] = assay: Anti-cancer activity against human K562 cells at 10 uM incubated for 30 mins; type: functional, cell-based
MCF7 [11] = assay: Induction of apoptosis in human MCF7 cells in DMEM medium at pH 6 assessed as increase in cleaved PARP level at 5 uM; type: functional, cell-based
Procedure, shortened: (§4)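 MCF-7 cells treated with peptides at pH 6; apoptosis detected by immunoblotting for cleaved PARP and cleaved caspase-3.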

Klebsiella pneumoniae [12] = assay: Induction of outer membrane permeabilization in Klebsiella pneumoniae ATCC 13883 measured for 20 mins by NPN uptake assay; type: functional, organism-based
Procedure, shortened: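 Outer-membrane permeabilization of Gram-negative bacteria read as rise in fluorescence of the lipophilic dye NPN, which enters only when outer-membrane integrity is compromised. Peptides applied at their MIC against the respective strain; polymyxin B and levofloxacin as reference antibiotics. Triplicates.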

Acinetobacter baumannii [13] = assay: Depolarization of cytoplasmic membrane in Acinetobacter baumannii ATCC 19606 at MIC measured for 45 mins by DiSC3-(5) dye based assay; type: functional, organism-based; procedure, shortened: as §2
MDA-MB-231 = assay: Anti-cancer activity against human MDA-MB-231 cells incubated for 72 hrs by Cell Titer Glo assay; type: functional, cell-based; conditions: MDA-MB-231, 72 h
MCF7 [14] = assay: Induction of apoptosis in human MCF7 cells in DMEM medium at pH 6 assessed as increase in cleaved capase-3 level at 5 uM; type: functional, cell-based; procedure, shortened: as §4
SW-620 = assay: Anti-cancer activity against human SW620 cells incubated for 72 hrs by Cell Titer Glo assay; type: functional, cell-based; conditions: SW-620, 72 h
T47D = assay: Anti-cancer activity against human T47D cells incubated for 72 hrs by Cell Titer Glo assay; type: functional, cell-based
K562 [15] = assay: pH-dependent anticancer activity against human K562 cells in RPMI medium at 10 uM incubated for 1 hr; type: functional, cell-based; procedure, shortened: as §1
[16] = Toxicity in immunosuppressed Balb/c mouse excisional dorsal wound infection model infected with Acinetobacter baumannii NCTC 13301 assessed as decrease in animal survival at about 10 mg/kg treated for 7 days once daily measured after 45 days; type: organism-based; conditions: in vivo, 1080 h, time 45 day
HL-60 [17] = assay: pH-dependent anticancer activity against human HL-60 cells in RPMI medium at 10 uM incubated for 1 hr; type: functional, cell-based; procedure, shortened: as §1
SK-OV-3 = assay: Anti-cancer activity against human SK-OV-3 cells incubated for 72 hrs by Cell Titer Glo assay; type: functional, cell-based; conditions: SK-OV-3, 72 h
HL-60 [18] = assay: pH-dependent anticancer activity against human HL-60 cells in DMEM medium at 10 uM incubated for 1 hr; type: functional, cell-based; procedure, shortened: as §1
Pseudomonas aeruginosa = assay: Depolarization of cytoplasmic membrane in Pseudomonas aeruginosa PAO1 at MIC measured for 45 mins by DiSC3-(5) dye based assay; type: functional, organism-based; procedure, shortened: as §2
HCT-116 [19] = assay: pH-dependent anticancer activity against human HCT-116 cells in RPMI medium at 10 uM incubated for 1 hr; type: functional, cell-based; procedure, shortened: as §1
Klebsiella pneumoniae [20] = assay: Depolarization of cytoplasmic membrane in Klebsiella pneumoniae ATCC 13883 at MIC measured for 45 mins by DiSC3-(5) dye based assay; type: functional, organism-based; procedure, shortened: as §2
MCF7 [21] = assay: pH-dependent anticancer activity against human MCF7 cells in PBS medium at 10 uM incubated for 1 hr; type: functional, cell-based; procedure, shortened: as §1
MCF7 [22] = assay: pH-dependent anticancer activity against human MCF7 cells in DMEM medium at 10 uM incubated for 1 hr; type: functional, cell-based; procedure, shortened: as §1
[23] = Toxicity in immunosuppressed Balb/c mouse excisional dorsal wound infection model infected with Acinetobacter baumannii NCTC 13301 assessed as body weight loss at about 10 mg/kg treated for 7 days once daily measured after 45 days; type: organism-based; conditions: in vivo, 1080 h, time 45 day
Procedure, shortened: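 Excisional dorsal wound model in immunosuppressed mice infected with 5 × 10⁴ cells per mL of A. baumannii. Treated, PBS-treated and untreated groups were compared. Body weight and survival were followed for 45 days.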

[24] = Cytotoxicity against human granulocytes assessed as deleterious effect upto 50 uM by flow cytometry; type: toxicity, cell-based; conditions: granulocyte; procedure, shortened: as §3
SUD4 = assay: Anti-cancer activity against human SU-DHL-4 cells incubated for 24 hrs by WST assay; type: functional, cell-based; conditions: SU-DHL-4, 24 h
U-251 = assay: Anti-cancer activity against human U-251MG cells incubated for 72 hrs by Cell Titer Glo assay; type: functional, cell-based; conditions: U-251, 72 h

Q: Which IC50 (HL-60 [1]) does the source give for H-KKKKLKKILKKLFQFINQLDNQLQDIKQNK-NH2 here?
A: 1000 nM

Q: And the IC50 (NCI-H460)?
A: 1000 nM

Q: And the inhibition at 30 µM (Staphylococcus aureus [2])?
A: < 45%

Q: What about the Activity (K562 [3]) of the same substance?
A: Active

Q: What about the Activity (Staphylococcus aureus [4]) of the same substance?
A: Active

Q: What about the Activity (Acinetobacter baumannii [5]) of the same substance?
A: inactive

Q: And the IC50 (MCF7 [6])?
A: 1000 nM

Q: And the Activity [7]?
A: Non-Toxic

Q: And the Activity (MCF7 [8])?
A: Active

Q: And the IC50 (RPMI-8226)?
A: 1000 nM

Q: What about the Activity (HCT-116 [9]) of the same substance?
A: Active

Q: And the Activity (Enterococcus faecium)?
A: Active

Q: And the Activity (B cell)?
A: Non-Toxic

Q: What about the Activity (K562 [10]) of the same substance?
A: Active

Q: And the Activity (MCF7 [11])?
A: Active

Q: What about the Activity (Klebsiella pneumoniae [12]) of the same substance?
A: Active

Q: What about the Activity (Acinetobacter baumannii [13]) of the same substance?
A: Active

Q: What about the IC50 (MDA-MB-231) of the same substance?
A: 1000 nM

Q: And the Activity (MCF7 [14])?
A: Active

Q: What about the IC50 (SW-620) of the same substance?
A: 1000 nM

Q: And the IC50 (T47D)?
A: 1000 nM

Q: And the Activity (K562 [15])?
A: Active

Q: And the Activity [16]?
A: Toxic

Q: And the Activity (HL-60 [17])?
A: Active

Q: And the IC50 (SK-OV-3)?
A: 1000 nM

Q: And the Activity (HL-60 [18])?
A: Active

Q: And the Activity (Pseudomonas aeruginosa)?
A: Active

Q: What about the Activity (HCT-116 [19]) of the same substance?
A: Active

Q: And the Activity (Klebsiella pneumoniae [20])?
A: Active

Q: What about the Activity (MCF7 [21]) of the same substance?
A: Active

Q: What about the Activity (MCF7 [22]) of the same substance?
A: Active

Q: And the Activity [23]?
A: Toxic

Q: What about the Activity [24] of the same substance?
A: Non-Toxic

Q: And the IC50 (SUD4)?
A: ≤ 10000 nM

Q: And the IC50 (U-251)?
A: 1000 nM
